Experimental data: ChEMBL document CHEMBL2311339, “Identification of GZD824 as an orally bioavailable inhibitor that targets phosphorylated and nonphosphorylated breakpoint cluster region-Abelson (Bcr-Abl) kinase and overcomes clinically acquired mutation-induced resistance against imatinib” (J Med Chem, 2013)
pIC50, pKd: −log10 of the molar value. The source made the active and inactive calls. The calls are words filed in the database; no cut-off is given here.

Assays:
[1] = biological target: Tyrosine-protein kinase ABL1 (Homo sapiens, UniProt P00519, E255K); assay: Binding affinity to phosphorylated ABL1 E255K mutant (unknown origin) after 1 hr
[2] = biological target: Tyrosine-protein kinase ABL1 (Homo sapiens, UniProt P00519, M351T); assay: Inhibition of human recombinant ABL1 M351T mutant expressed in insect cells after 30 mins by FRET assay; assay type: cell-based
[3] = Cytotoxicity against mouse BA/F3 cells expressing BCR-ABL E255V mutant assessed as growth inhibition after 72 hrs by CCK-8 assay; details: BaF3, 72 h
BaF3 [4] = assay: Antitumor activity against mouse BA/F3 cells expressing BCR-ABL T315I mutant allografted in po dosed SCID mouse assessed as reduction of hepatosplenomegaly administered qd for 14 days; assay type: functional, organism-based
[5] = biological target: Mast/stem cell growth factor receptor Kit (Homo sapiens) (UniProt P10721); assay: Binding affinity to KIT (unknown origin) at 10 nM after 2 hrs by FRET assay
Sequence of Mast/stem cell growth factor receptor Kit (Homo sapiens) (P10721 whole entry): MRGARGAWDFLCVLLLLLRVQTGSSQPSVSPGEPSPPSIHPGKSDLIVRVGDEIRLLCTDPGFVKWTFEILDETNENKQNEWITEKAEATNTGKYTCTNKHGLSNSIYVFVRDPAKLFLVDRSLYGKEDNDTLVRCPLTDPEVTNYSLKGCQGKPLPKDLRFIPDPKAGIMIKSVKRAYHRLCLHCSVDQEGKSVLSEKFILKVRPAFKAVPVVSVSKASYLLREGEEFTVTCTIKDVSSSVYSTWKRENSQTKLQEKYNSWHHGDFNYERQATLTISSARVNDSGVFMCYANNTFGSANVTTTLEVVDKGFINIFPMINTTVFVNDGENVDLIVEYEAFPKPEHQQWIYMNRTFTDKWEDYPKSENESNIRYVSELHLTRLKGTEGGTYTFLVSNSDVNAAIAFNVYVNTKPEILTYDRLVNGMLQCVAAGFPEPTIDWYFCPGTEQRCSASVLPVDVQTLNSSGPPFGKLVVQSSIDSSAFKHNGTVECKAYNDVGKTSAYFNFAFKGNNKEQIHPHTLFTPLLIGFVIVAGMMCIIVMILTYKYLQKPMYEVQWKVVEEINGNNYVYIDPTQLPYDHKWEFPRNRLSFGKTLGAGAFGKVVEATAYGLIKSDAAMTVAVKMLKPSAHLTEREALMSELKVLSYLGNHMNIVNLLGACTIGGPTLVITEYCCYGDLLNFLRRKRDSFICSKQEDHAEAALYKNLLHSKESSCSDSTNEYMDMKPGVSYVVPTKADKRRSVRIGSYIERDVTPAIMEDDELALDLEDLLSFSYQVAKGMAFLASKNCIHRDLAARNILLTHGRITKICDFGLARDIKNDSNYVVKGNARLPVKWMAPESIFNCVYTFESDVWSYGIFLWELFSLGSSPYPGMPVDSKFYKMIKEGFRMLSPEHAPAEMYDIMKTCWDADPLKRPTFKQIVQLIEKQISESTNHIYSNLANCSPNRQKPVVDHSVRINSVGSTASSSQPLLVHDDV

[6] = biological target: Tyrosine-protein kinase ABL1 (Homo sapiens, UniProt P00519); assay: Inhibition of human recombinant wild type ABL1 expressed in insect cells after 30 mins by FRET assay; assay type: cell-based
[7] = Cytotoxicity against mouse BA/F3 cells expressing BCR-ABL H396R mutant assessed as growth inhibition after 72 hrs by CCK-8 assay; details: BaF3, 72 h
[8] = Cytotoxicity against mouse BA/F3 cells expressing BCR-ABL F317V mutant assessed as growth inhibition after 72 hrs by CCK-8 assay; details: BaF3, 72 h
[9] = biological target: Proto-oncogene tyrosine-protein kinase receptor Ret (Homo sapiens) (UniProt P07949); assay: Binding affinity to RET (unknown origin) at 10 nM after 2 hrs by FRET assay
Sequence of Proto-oncogene tyrosine-protein kinase receptor Ret (Homo sapiens) (P07949 whole entry): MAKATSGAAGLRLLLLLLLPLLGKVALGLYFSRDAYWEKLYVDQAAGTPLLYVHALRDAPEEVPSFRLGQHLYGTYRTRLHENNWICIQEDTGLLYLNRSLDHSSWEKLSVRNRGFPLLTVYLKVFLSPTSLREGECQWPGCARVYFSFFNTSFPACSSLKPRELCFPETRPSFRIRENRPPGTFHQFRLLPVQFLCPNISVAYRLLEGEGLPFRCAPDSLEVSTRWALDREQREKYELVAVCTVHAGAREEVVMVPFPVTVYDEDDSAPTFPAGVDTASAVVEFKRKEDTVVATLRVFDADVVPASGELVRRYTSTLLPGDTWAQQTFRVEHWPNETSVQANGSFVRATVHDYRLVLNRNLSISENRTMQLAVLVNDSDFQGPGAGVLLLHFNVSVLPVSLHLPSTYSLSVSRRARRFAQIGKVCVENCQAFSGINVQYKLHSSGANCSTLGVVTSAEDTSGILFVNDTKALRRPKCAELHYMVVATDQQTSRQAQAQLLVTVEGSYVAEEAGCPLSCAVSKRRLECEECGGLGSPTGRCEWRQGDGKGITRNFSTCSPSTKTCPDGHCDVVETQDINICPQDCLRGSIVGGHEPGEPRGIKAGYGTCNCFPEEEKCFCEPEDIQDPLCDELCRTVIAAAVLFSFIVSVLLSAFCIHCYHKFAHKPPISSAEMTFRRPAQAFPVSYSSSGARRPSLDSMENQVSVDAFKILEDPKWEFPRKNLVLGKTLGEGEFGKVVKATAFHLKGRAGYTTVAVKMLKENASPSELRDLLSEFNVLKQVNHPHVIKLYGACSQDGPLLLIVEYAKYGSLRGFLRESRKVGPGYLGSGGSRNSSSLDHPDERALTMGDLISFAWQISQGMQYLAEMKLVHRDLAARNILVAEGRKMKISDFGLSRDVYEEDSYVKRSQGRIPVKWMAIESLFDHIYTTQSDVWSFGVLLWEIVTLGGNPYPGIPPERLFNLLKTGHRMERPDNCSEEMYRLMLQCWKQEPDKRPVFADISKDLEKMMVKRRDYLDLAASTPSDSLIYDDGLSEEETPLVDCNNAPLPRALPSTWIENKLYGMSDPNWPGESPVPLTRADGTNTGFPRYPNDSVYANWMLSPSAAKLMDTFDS

K562 [10] = assay: Cytotoxicity against human K562 cells expressing BCR-ABL assessed as growth inhibition after 72 hrs by CCK-8 assay; assay type: functional, cell-based; details: K562, 72 h
Outline: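 Log-phase human leukemia cells were seeded at about 3000 cells/well and treated 24 h later for 72 h. CCK-8 was then incubated with the cells for 3 h and read as OD450 − OD650. Viability was normalized to vehicle wells and cell-free blanks, and IC50 taken as the mean of three experiments.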

Cytochrome P450 2C9 = Cytochrome P450 2C9 (Homo sapiens, UniProt P11712); assay: Inhibition of human recombinant CYP2C9 after 30 mins; assay type: ADME
Sequence of Cytochrome P450 2C9 (P11712 whole entry): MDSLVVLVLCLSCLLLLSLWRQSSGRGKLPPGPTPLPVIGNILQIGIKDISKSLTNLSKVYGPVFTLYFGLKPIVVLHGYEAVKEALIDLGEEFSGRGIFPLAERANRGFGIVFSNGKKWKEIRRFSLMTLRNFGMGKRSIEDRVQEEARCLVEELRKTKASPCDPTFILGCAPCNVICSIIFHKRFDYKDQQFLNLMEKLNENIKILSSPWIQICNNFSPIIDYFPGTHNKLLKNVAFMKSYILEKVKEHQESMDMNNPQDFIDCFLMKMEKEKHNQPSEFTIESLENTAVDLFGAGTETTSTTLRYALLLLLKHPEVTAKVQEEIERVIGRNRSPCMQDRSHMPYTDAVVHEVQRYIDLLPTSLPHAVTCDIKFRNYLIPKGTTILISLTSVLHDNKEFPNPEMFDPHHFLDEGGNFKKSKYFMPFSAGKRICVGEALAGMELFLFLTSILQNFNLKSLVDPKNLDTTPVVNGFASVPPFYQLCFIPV

Mus musculus = assay: Toxicity in human K562 cells xenografted mouse assessed as body weight loss relative to vehicle-treated control; assay type: organism-based; details: in vivo
Outline: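 K562 cells (2.5 × 10^7 cells/mL in normal saline, 0.2 mL) were injected subcutaneously into the right flank. Mice were randomized once mean tumor volume reached 100−200 mm3, n = 10 per group. Dosing was by oral gavage once daily for 14 days in 1% DMSO/22.5% Cremophor/7.5% ethanol/69% saline. Tumor volume (L × W²/2) and body weight were measured every 2 days; unpaired t test versus vehicle.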

[11] = AUC (0 to t) in rat at 25 mg/kg, po; assay type: ADME, organism-based; set-up: dose 25 mg/kg, route oral; details: plasma
Outline: (§1)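 Bismesylate salt given to rats as a single iv dose of 5 mg/kg or a single oral dose of 25 mg/kg. Plasma drug levels were followed over time to derive the PK parameters. The 12 h and 24 h plasma levels come from the oral 25 mg/kg dose.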

K562 [12] = assay: Cytotoxicity against imatinib-resistant human K562 cells expressing BCR-ABL Q252H mutant assessed as growth inhibition after 72 hrs by CCK-8 assay; assay type: functional, cell-based; details: K562, 72 h
Outline: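 The K562 subline was made imatinib-resistant by 3 months of exposure to imatinib from 0.1 to 5 μM, followed by clonal selection and sequencing to confirm Q252H. Cells were seeded at about 3000 cells/well, treated 24 h later for 72 h, then given CCK-8 for 3 h. Read-out was OD450 − OD650 normalized to vehicle; IC50 is the mean of three experiments.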

[13] = biological target: Proto-oncogene tyrosine-protein kinase Src (Homo sapiens) (UniProt P12931); assay: Binding affinity to SRC (unknown origin) at 10 nM after 2 hrs by FRET assay
[14] = Clearance in rat at 25 mg/kg, po; assay type: ADME, organism-based; set-up: dose 25 mg/kg, route oral; details: in vivo; outline: as §1
[15] = Cytotoxicity against mouse BA/F3 cells expressing BCR-ABL Y253H mutant assessed as growth inhibition after 72 hrs by CCK-8 assay; details: BaF3, 72 h
[16] = Cytotoxicity against mouse BA/F3 cells assessed as growth inhibition after 72 hrs by CCK-8 assay; details: BaF3, 72 h
Cytochrome P450 2D6 = Cytochrome P450 2D6 (Homo sapiens, UniProt P10635); assay: Inhibition of human recombinant CYP2D6 at 30 uM after 30 mins; assay type: ADME; details: recombinant enzyme, 0.5 h
Sequence of Cytochrome P450 2D6 (P10635 whole entry): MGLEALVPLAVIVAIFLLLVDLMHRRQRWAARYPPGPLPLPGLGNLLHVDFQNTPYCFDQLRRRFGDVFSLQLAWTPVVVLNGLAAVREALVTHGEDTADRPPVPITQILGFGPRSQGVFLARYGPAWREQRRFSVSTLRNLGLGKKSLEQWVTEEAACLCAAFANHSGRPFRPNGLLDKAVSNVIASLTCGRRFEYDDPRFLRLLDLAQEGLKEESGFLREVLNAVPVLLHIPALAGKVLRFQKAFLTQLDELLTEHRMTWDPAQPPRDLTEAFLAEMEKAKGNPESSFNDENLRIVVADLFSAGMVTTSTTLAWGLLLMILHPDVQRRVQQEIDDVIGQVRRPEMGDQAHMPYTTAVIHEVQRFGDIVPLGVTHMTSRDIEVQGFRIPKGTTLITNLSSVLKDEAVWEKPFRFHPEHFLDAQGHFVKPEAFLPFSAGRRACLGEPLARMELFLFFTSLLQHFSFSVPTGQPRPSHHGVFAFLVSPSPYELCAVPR

[17] = Cytotoxicity against mouse BA/F3 cells expressing BCR-ABL L248V mutant assessed as growth inhibition after 72 hrs by CCK-8 assay; details: BaF3, 72 h
BaF3 [18] = assay: Antitumor activity against mouse BA/F3 cells expressing wild type BCR-ABL allografted in SCID mouse assessed as induction of tumor regression at 5 mg/kg/day, po qd for 14 days; assay type: functional, organism-based
Outline: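 Ba/F3 cells stably expressing Bcr-Abl (wild type or mutant) were grown in RPMI 1640 with 10% FBS and no IL-3, then suspended in saline (2.5 × 10^7 cells/mL) and given as 0.2 mL s.c. in the right flank. Groups were randomised at 100−200 mm3. Once-daily oral gavage for 14 days in DMSO/Cremophor/ethanol/saline vehicle; reference imatinib 50 or 100 mg/kg/day. Volume L × W²/2 every 2 days; n = 10; t test versus vehicle.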

BaF3 [19] = assay: Antitumor activity against mouse BA/F3 cells expressing BCR-ABL T315I mutant allografted in SCID mouse assessed as increased survival at 1 to 20 mg/kg/day, po qd for 10 days; assay type: functional, organism-based
[20] = biological target: Platelet-derived growth factor receptor alpha (Homo sapiens) (UniProt P16234); assay: Binding affinity to PDGFRalpha (unknown origin) at 10 nM after 2 hrs by FRET assay
Sequence of Platelet-derived growth factor receptor alpha (Homo sapiens) (P16234 whole entry): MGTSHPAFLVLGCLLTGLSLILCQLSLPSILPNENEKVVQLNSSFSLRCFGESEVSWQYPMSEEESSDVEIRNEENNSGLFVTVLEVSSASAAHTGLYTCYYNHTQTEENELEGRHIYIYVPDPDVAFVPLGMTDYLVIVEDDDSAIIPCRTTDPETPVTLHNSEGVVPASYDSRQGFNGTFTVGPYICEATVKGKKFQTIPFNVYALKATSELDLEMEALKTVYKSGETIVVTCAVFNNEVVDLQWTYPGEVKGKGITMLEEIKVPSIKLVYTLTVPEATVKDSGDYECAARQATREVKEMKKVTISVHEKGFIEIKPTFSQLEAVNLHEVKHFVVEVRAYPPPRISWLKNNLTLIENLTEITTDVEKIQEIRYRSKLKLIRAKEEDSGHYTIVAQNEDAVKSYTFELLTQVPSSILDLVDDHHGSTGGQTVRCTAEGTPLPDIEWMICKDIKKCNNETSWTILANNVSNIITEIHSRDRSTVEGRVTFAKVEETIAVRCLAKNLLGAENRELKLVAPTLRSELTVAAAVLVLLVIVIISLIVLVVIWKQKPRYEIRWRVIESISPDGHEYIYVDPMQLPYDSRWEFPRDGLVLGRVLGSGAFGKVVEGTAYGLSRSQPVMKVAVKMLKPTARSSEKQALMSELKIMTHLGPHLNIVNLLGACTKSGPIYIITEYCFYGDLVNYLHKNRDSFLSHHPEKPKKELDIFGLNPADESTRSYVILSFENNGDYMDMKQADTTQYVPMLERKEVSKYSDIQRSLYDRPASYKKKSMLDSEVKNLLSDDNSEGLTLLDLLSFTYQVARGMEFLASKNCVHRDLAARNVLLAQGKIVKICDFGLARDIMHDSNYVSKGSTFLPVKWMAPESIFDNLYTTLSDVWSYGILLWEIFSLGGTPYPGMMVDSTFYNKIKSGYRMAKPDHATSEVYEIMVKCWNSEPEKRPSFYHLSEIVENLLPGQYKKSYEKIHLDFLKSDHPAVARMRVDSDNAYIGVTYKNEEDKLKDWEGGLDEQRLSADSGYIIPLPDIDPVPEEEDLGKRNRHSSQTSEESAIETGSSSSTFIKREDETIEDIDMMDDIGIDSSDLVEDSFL

BaF3 [21] = assay: Antitumor activity against mouse BA/F3 cells expressing BCR-ABL G250E mutant allografted in po dosed SCID mouse assessed as reduction of hepatosplenomegaly administered qd for 14 days; assay type: functional, organism-based
K562 [22] = assay: Antitumor activity against human K562 cells xenografted in mouse assessed as eradication of tumor at 5 to 10 mg/kg, po qd for 6 days; assay type: functional, organism-based
Cytochrome P450 1A2 = Cytochrome P450 1A2 (Homo sapiens, UniProt P05177); assay: Inhibition of human recombinant CYP1A2 at 30 uM after 30 mins; assay type: ADME; details: recombinant enzyme, 0.5 h
Sequence of Cytochrome P450 1A2 (P05177 whole entry): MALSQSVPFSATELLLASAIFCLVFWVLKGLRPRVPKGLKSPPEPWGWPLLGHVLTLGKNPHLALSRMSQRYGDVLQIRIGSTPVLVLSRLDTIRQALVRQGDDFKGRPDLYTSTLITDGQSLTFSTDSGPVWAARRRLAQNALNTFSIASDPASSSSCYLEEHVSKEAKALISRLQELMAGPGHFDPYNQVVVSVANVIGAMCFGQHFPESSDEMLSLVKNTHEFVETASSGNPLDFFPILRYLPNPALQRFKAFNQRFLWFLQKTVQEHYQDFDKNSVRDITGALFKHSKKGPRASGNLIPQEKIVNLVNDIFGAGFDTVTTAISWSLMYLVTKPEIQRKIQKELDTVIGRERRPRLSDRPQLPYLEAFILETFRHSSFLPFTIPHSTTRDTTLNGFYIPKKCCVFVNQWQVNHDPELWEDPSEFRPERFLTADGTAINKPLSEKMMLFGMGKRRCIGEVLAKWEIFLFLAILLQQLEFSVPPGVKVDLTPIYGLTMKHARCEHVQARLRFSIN

[23] = Intrinsic clearance in rat liver microsomes at 1 uM; assay type: ADME, Microsome; details: read-out: CLH
[24] = biological target: Voltage-gated inwardly rectifying potassium channel KCNH2 (Homo sapiens, UniProt Q12809); assay: Inhibition of human ERG expressed in CHO cells at up to 30 uM after 2.5 hrs by Rb+ efflux assay; assay type: cell-based
K562 [25] = assay: Antitumor activity against human K562 cells xenografted in mouse assessed as decrease in tumor recurrence at 2 mg/kg, po qd for 20 days; assay type: functional, organism-based; set-up: dose 2 mg/kg
Cytochrome P450 2C19 = Cytochrome P450 2C19 (Homo sapiens, UniProt P33261); assay: Inhibition of human recombinant CYP2C19 after 30 mins; assay type: ADME
BaF3 [26] = assay: Antitumor activity against mouse BA/F3 cells expressing BCR-ABL T315I mutant allografted in SCID mouse assessed as suppression of cell proliferation at 1 to 20 mg/kg/day, po qd for 10 days; assay type: functional, organism-based

## Cc1ccc(C(=O)Nc2ccc(CN3CCN(C)CC3)c(C(F)(F)F)c2)cc1C#Cc1cnc2[nH]ncc2c1 [OLVEREMBATINIB]
[1]
  pKd: 9.55
[2]
  pIC50: 9.54
[3]
  pIC50: 8.09
BaF3 [4]
  Activity: Active
[5]
  Activity: inactive
[6]
  pIC50: 9.47
[7]
  pIC50: 8.26
[8]
  pIC50: 8.40
[9]
  Activity: inactive
K562 [10]
  pIC50: 9.70
Cytochrome P450 2C9
  pIC50: 6.96
Mus musculus
  Activity: < 5%
[11]
  AUC(0-t): 6700 ng·h/mL
K562 [12]
  pIC50: 8.35
[13]
  Activity: inactive
[14]
  CL/F: 60 mL/min/kg
[15]
  pIC50: 8.52
[16]
  pIC50: 6.77
Cytochrome P450 2D6
  inhibition (INH): Not Active
[17]
  pIC50: 8.14
BaF3 [18]
  Activity: Active
BaF3 [19]
  Activity: Dose-dependent effect
[20]
  Activity: inactive
BaF3 [21]
  Activity: Active
K562 [22]
  Activity: Active
Cytochrome P450 1A2
  inhibition (INH): Not Active
[23]
  microsomal CLint at 1 µM: 36.4 µL/min/mg
[24]
  inhibition (INH): Not Active
K562 [25]
  Activity: inactive
Cytochrome P450 2C19
  pIC50: 6.00
BaF3 [26]
  Activity: Dose-dependent effect
